Screens (PubChem)
MC4R antag cAMP – human MC4R antagonism in cAMP assay; P32245; 360,000 tested, 0.48% active; MC4R-expressing cells, MTII-stimulated cAMP, LANCE TR-FRET; inhibition, % at 6.5 µM;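 active = inhibition above its plate's cutoff, the mean of tested wells on that plate plus 3 SD, cut at about 29% in these data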;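 also: 0% = Melanotan II alone and 100% = Melanotan II plus saturating MCL0020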
Target sequence (P32245 whole entry, looked up): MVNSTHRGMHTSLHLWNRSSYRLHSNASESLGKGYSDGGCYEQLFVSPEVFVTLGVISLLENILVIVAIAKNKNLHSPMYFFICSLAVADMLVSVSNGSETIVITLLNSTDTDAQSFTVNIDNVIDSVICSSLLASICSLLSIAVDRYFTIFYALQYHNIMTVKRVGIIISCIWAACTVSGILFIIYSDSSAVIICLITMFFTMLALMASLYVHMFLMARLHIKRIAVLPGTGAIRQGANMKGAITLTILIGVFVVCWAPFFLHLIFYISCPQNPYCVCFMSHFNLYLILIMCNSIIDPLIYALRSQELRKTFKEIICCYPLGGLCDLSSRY
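Test system: U2OS cells stably expressing human melanocortin 4 receptor (MC4R); also added: Melanotan II challenge; compound: 6.5 µM single dose; timing: 30-min compound preincubation, 1-h Melanotan II challenge, 1-h detection, room temperature; signal: Eu-cAMP/anti-cAMP TR-FRET, emission 671 nm; repeats: one well per compound, no replicates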
Granule exo inh – lytic granule exocytosis inhibition; TALL-104 LAMP-1 surface exposure, flow cytometry; cells stimulated with thapsigargin and PMA; inhibition, % at 10 µM; 360,000 tested, 0.66% active; AID 651702;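 active = inhibition above about 55%, limit read from the data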
EBI2 block – antagonists of human EBI2 receptor; P32249; EBI2 beta-arrestin recruitment, luminescence, 7a,25-OHC stimulated; inhibition, % at 5 µM; 360,000 tested, 0.81% active; AID 651636; in the data active = inhibition above about 38%;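 also: enzyme fragment complementation signal reports receptor beta-arrestin coupling in cells; 0% = agonist plus DMSO wells and 100% = wells without agonist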
Myeloid diff MLP – compounds promoting myeloid differentiation. calls only at 10 µM. ER-HoxA9 myeloid progenitors, lysozyme-GFP differentiation, flow cytometry. 360,000 tested, 1% active;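 active = normalized GFP-positive differentiation at or above the plate's own cutoff, the solvent-only control mean plus 3 SD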;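 also: cells exposed to compound for four days before flow analysis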
MC4R ag barr – agonists of human melanocortin 4 receptor (MC4R) beta-arrestin; U2OS MC4R beta-arrestin complementation, luminescence; percent of melanotan II response, DMSO zero; activation, % at 8.9 µM; 360,000 tested, 0.98% active;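 active = activation above a per-plate cutoff, the mean activation of sample wells on that plate plus 3 SD, cut at about 8% in these data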
Myeloid diff CP1 – myeloid differentiation induction | ER-HoxA9 myeloid progenitors, GFP/Mac1 double-positive flow | 2,300 tested, 2% active | calls only | shares compounds with Myeloid diff MLP;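 active = share of green or green-and-red cells above 9 and 9% in run 1 or 4 and 3% in run 2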
GFP autofluor – flagged as fluorescent in myeloid differentiation counter-screen | fluorescence response, % (test concentration not listed) | ER-HoxA9 myeloid progenitors, no estrogen, GFP autofluorescence flow cytometry; vehicle wells 0%, positive control 100% | 2,300 tested, 7.4% active | shares compounds with Myeloid diff MLP;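 active = over 5% cells positive for green fluorescent reporter, or over 2% positive for both it and APC stain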;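 also: range taken on the double positive population between DMSO and positive control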
The depositor's hits bear a star; i = inactive; ? = inconclusive; / = no result given; + = active, no number. The list is not random: actives were taken first. Their share in the collection is about 3.7%.

SMILES | MC4R antag cAMP | Granule exo inh | EBI2 block | Myeloid diff MLP | MC4R ag barr | Myeloid diff CP1 | GFP autofluor
COc1ccc2c(c1)NC(=O)CC(c1ccccc1)=N2 | -11 | 5 | 1 | i | 1 | i | 0
CCOC(=O)Cn1nnc(-c2cccc(OC)c2)n1 | 18 | -3 | -2 | i | 1 | i | 0
Cc1nc(C(=O)Nc2cccc(Cl)c2)nn1-c1cc(OC(C)C)c(Cl)cc1Cl | 8 | 1 | 28 | + | 4 | i | 0
CCCCN(C(=O)c1ccc2c(c1)OCCO2)c1c(N)n(CC(C)C)c(=O)[nH]c1=O | 1 | 1 | -1 | i | -4 | / | /
COc1ccc(-c2cc(=O)oc3c(C)c(OCC(=O)N(C)C)ccc23)cc1 | 2 | 2 | 6 | + | -1 | i | 0
COc1ccc(NC2=C(NC(C)=O)C(=O)c3ccccc3C2=O)cc1 | -26 | -13 | 1 | + | -2 | + | 0
Cc1ccc(C(=O)COC(=O)[C@@H](NC(=O)c2ccco2)C(C)C)s1 | -2 | 2 | 6 | + | -1 | i | 0
CN(C(=O)COC(=O)c1ccc[nH]c1=O)C1CCCCC1 | 12 | -3 | -11 | i | -1 | i | 1
COc1cc2c(cc1OC)C(C)N(C(=O)c1ccc(C)o1)CC2 (centres undefined) | 15 | -9 | 10 | i | 0 | / | /
CC1CCC(NC(=O)CC(C)(C)Cc2nc3ccccc3c(=O)[nH]2)CC1 (centres undefined) | 15 | 5 | 6 | i | 0 | i | 1
O=C(Nc1ccc(Cl)cn1)c1ccc([N+](=O)[O-])o1 | -7 | -2 | -7 | + | 0 | i | 1
COc1cc(/C=C2\NC(=S)N(C)C2=O)ccc1O | -10 | -7 | -7 | + | -4 | i | 5.1*
N#CC1=C(N)Oc2n[nH]c(-c3ccccc3)c2C12C(=O)Nc1ccccc12 (centres undefined) | 6 | 0 | -15 | i | -1 | i | 0
C=CCC1S/C(=N/N=C/c2cccs2)NC1=O (centres undefined) | -5 | 14 | -11 | i | -2 | / | /
COC(=O)c1ccc(NC(=O)Nc2ccccc2C)cc1 | 3 | 9 | -2 | i | 5 | i | 1
CO/N=C(\CS(=O)(=O)Cc1ccc(OC)cc1)c1ccc(Cl)cc1 | -2 | 0 | 15 | i | 8 | i | 3
N#CCC(CNc1ncc(C(F)(F)F)cc1Cl)OC(=O)c1cccc([N+](=O)[O-])c1 (centres undefined) | -1 | 4 | 12 | i | 9.1* | i | 1
CCCOc1ccc(C(=O)NCC(c2ccco2)N(C)C)cc1 (centres undefined) | 8 | 3 | -14 | i | -2 | / | /
COc1ccccc1NS(=O)(=O)c1ccc(O)c(C(=O)OCC(=O)N2CCc3ccccc32)c1 | 3 | -4 | -11 | i | -1 | / | /
CC(C)(C)NC(=O)Cn1c(=O)oc2cc(S(=O)(=O)N3CCc4ccccc43)ccc21 | 11 | -2 | 0 | i | 0 | / | /
CCn1c(/C=C/c2c(C)n(CC)c3ccccc23)nc2ccccc2c1=O | 10 | -5 | -20 | i | -2 | / | /
NC(c1csc(NC(=O)Nc2cccc(Cl)c2)n1)c1ccccc1Cl (centres undefined) | 5 | 3 | 7 | i | 4 | / | /
CCN1CCOC(CC(=O)Nc2ccc([N+](=O)[O-])cc2)C1=O (centres undefined) | 6 | 5 | -16 | i | -3 | / | /
N#C/C(=C/c1cccn1-c1cccc(C(=O)O)c1)c1ccc(F)cc1 | 11 | 0 | 5 | + | 0 | i | 1
O=c1c2c(nc3n1CCCCC3)-c1ccccc1CC21CCCCC1 | 8 | 2 | -4 | i | -1 | i | 0
SMILES | MC4R antag cAMP | Granule exo inh | EBI2 block | Myeloid diff MLP | MC4R ag barr | Myeloid diff CP1 | GFP autofluor
Clc1cccc(-c2cc3nc4c(c(NCc5ccco5)n3n2)CCCC4)c1 | 5 | 0 | 11 | + | -3 | i | 0
CN(C)c1ccc(-c2csc(C(C)(O)c3cccc(F)c3)n2)cc1 (centres undefined) | 10 | -8 | 9 | i | -1 | / | /
CCN(CC)S(=O)(=O)c1cccc(C(=O)Nc2ccc3c(c2)OCO3)c1 | 10 | 1 | 9 | i | 4 | i | 0
COc1ccc(C(=O)N2CCOC2CNC(=O)C(=O)NCc2ccccn2)cc1 (centres undefined) | 7 | -8 | -10 | i | -1 | / | /
CCCOC(=O)c1c(NC(=O)CCCn2nc([N+](=O)[O-])c(Cl)c2C)sc(C(=O)OC)c1C | 6 | -2 | 14 | i | 1 | i | 0
O=C1/C(=C\c2ccccc2)SC(=S)N1CCC(=O)N1CCCCC1CCO (centres undefined) | 4 | -1 | 9 | ? | -3 | / | /
CCOc1ccc(S(=O)(=O)Nc2cccc(C(=O)NCCCN3CCCC3=O)c2)cc1 | 3 | 2 | -5 | i | -2 | i | 0
c1ccc2c(c1)CCc1c(-c3ccncc3)n[nH]c1-2 | 4 | -1 | 8 | + | -1 | i | 0
Nc1nnc(CCOc2ccccc2Cl)s1 | 5 | -2 | -1 | i | -1 | i | 0
CCCCCCSc1cc(-c2nc3cnccn3c2NCCCC)ccc1OC | 12 | 5 | 19 | i | 2 | / | /
C[C@@H]1CCCCO[C@@H](CN(C)CC2CC2)[C@@H](C)CN([C@H](C)CO)C(=O)c2cc(N(C)C)ccc2O1 | 1 | -3 | -1 | i | 0 | / | /
O=S(=O)(Nc1nc2ccccc2nc1NCCO)c1cccc(Cl)c1 | 13 | 0 | 11 | i | 3 | i | 0
COc1ccc(N(CC(=O)NC2CCCC2)C(=O)Cn2nnc(-c3ccc(C)cc3)n2)cc1OC | 2 | -4 | 6 | i | -1 | i | 1
CC1=C(CC(=O)c2ccccc2)C(=O)c2ccccc2C1=O | -3 | -1 | 1 | + | -1 | i | 4.2*
O=C(CNS(=O)(=O)c1cccc(Br)c1)NCC1CCCCC1 | 1 | 2 | -6 | i | 0 | / | /
COc1cc(/C=C2\CC/C(=C\c3cc(OC)c(OC)c(OC)c3)C2=O)cc(OC)c1OC | 0 | 0 | 33 | + | 0 | i | 0
Cc1ccccc1S(=O)(=O)NC(=O)C1(C)CCN1C(=O)CC1CCCCC1 (centres undefined) | 0 | -11 | -9 | i | 0 | / | /
NNC(=O)c1ccc(COc2ccc3c(c2)CCC3)o1 | 11 | -6 | -12 | i | 2 | / | /
O=C(Nc1cc(S(=O)(=O)N2CCCC2)ccc1OCC(F)(F)F)c1ccncc1 | 3 | -4 | -6 | i | 0 | / | /
CC(C)(C)C(=O)Nc1ccc(-c2cn3ccsc3n2)cc1 | 8 | -4 | -5 | i | -2 | i | 0
Cc1n[nH]c(C)c1N1C(=O)c2cccc3c(Br)ccc(c23)C1=O | 8 | -4 | -13 | i | -4 | i | 0
Cc1ccc(CNc2nc(NCC3CC3)nc3ccsc23)c(C)c1 | 0 | 25 | -35 | + | 0 | i | 0
